The source made the active and inactive calls. The calls are words filed in the database; no cut-off is given here. Peptide text beside a SMILES is read from it.
Legend:
THP-1 [1] = experiment: Effective dose against monocyte chemoattractant protein-1(MCP-1) induced leukocyte migration of THP-1 cells at 100 uM conc.; Inactive; assay type: functional, cell-based; conditions: Homo sapiens
Outline: (§1)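 Trans-well microtiter migration of human myelomonocytic THP-1 cells toward 25 ng/mL MCP-1 in Gey's balanced salt solution with 1 mg/mL endotoxin-free BSA, no fetal calf serum, 2 h at 37 °C. Compound is in both compartments, DMSO 1% final, tested up to 100 μM. Migrated cells are counted by MTT as % of vehicle-only migration. ED50 is the concentration giving 50% reduction; triplicate determinations.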

THP-1 [2] = experiment: Effective dose against monocyte chemoattractant protein-1(MCP-1) induced leukocyte migration of THP-1 cells; assay type: functional; conditions: Homo sapiens, read-out: ED50 (the source's name); outline: as §1

| Compound | NA (THP-1 [1]) | EC50 (THP-1 [2]) [µM] |
| --- | --- | --- |
| CC(C)[C@H](N)C(=O)N[C@@H](Cc1c[nH]c2ccccc12)C(=O)N[C@@H](CCC(N)=O)C(=O)O (H-Val-Trp-Gln-OH) | inactive | – |
| CC(C)(C)OC(=O)N[C@@H](CCC(N)=O)C(=O)NCc1ccccc1 | – | > 100 |
| CC(C)[C@H](NC(=O)[C@@H](N)Cc1c[nH]c2ccccc12)C(=O)N[C@@H](CCCN=C(N)N)C(=O)O (H-Trp-Val-Arg-OH) | inactive | – |
| CC(C)[C@H](NC(=O)[C@H](Cc1c[nH]c2ccccc12)NC(=O)[C@H](CCCCN)NC(=O)[C@H](CCC(N)=O)NC(=O)[C@H](CCCCN)NC(=O)[C@@H]1CCCN1C(=O)[C@H](CC(=O)O)NC(=O)[C@H](C)NC(=O)[C@@H](N)CS)C(=O)N[C@@H](CCC(N)=O)C(=O)O (H-CADPKQKWVQ-OH) | – | 8 |
| NC(=O)CC[C@H](NC(=O)c1ccccc1)C(N)=O | – | > 100 |
| O=C(O)CCCCCCCCC(=O)N[C@H]1CCC(=O)NC1=O | – | 0.066 |
| C=CCCCCCCCCC(=O)N[C@H]1CCC(=O)N(C)C1=O | – | 0.033 |
| CC[C@H](C)[C@H](NC(=O)[C@@H](N)CCC(=O)O)C(=O)N[C@@H](CS)C(=O)N[C@@H](C)C(=O)N[C@@H](CC(=O)O)C(=O)N1CCC[C@H]1C(=O)O (H-EICADP-OH) | – | 50 |
| CCCCCCCCCCC(=O)N[C@H]1CCC(=O)NC1=O | – | 0.01 |
| CCCCCCC(=O)N[C@H]1CCC(=O)NC1=O | – | 0.02 |
| NC(=O)CC[C@H](NC(=O)c1ccccc1)C(=O)NCc1ccccc1 | – | > 100 |
| CCCC(CCC)C(=O)N[C@H]1CCC(=O)NC1=O | – | 0.66 |
| NC(=O)CC[C@H](NC(=O)c1ccccc1)C(=O)O | – | > 100 |
| CC(C)[C@H](NC(=O)[C@@H](N)Cc1ccc(O)cc1)C(=O)N[C@@H](CCC(N)=O)C(=O)O (H-Tyr-Val-Gln-OH) | – | 25 |
| CC(C)(C)OC(=O)N[C@@H](CCC(N)=O)C(N)=O | – | 45 |
| C=CCCCCCCCCC(=O)N[C@H]1CCCNC1=O | – | 0.1 |
| CC(C)[C@H](NC(=O)[C@H](CCC(N)=O)NC(=O)[C@@H](N)Cc1c[nH]c2ccccc12)C(=O)O (H-Trp-Gln-Val-OH) | inactive | – |
| CC(C)[C@H](NC(=O)[C@H](Cc1c[nH]c2ccccc12)NC(=O)[C@H](CCCCN)NC(=O)[C@H](CCC(N)=O)NC(=O)[C@@H](N)CCCCN)C(=O)N[C@@H](CCC(N)=O)C(=O)O (H-KQKWVQ-OH) | – | 6 |
| O=C1CC[C@H](NC(=O)c2ccccc2)C(=O)N1 | – | > 100 |
| CC(C)[C@H](NC(=O)[C@@H](N)Cc1c[nH]c2ccccc12)C(=O)N[C@@H](CC(N)=O)C(=O)O (H-Trp-Val-Asn-OH) | – | > 100 |
| NCCCC[C@H](NC(=O)[C@H](CCC(N)=O)NC(=O)[C@@H](N)CCCCN)C(=O)O | – | 12 |
| CC(C)[C@H](NC(=O)[C@@H](N)Cc1c[nH]c2ccccc12)C(=O)NCC(=O)O (H-Trp-Val-Gly-OH) | inactive | – |
| C=CCCCCCCCCC(=O)N[C@@H](CCC(N)=O)C(=O)NCc1ccccc1 | – | 40 |
| CCCCC(=O)N[C@H]1CCC(=O)NC1=O | – | 0.033 |
| CC(C)[C@H](N)C(=O)N[C@H](C(=O)N[C@@H](CCC(N)=O)C(=O)O)C(C)C (H-Val-Val-Gln-OH) | – | > 100 |
| CC[C@H](C)[C@H](NC(=O)[C@@H](N)CCC(=O)O)C(=O)N[C@@H](CS)C(=O)N[C@@H](C)C(=O)N[C@@H](CC(=O)O)C(=O)N1CCC[C@H]1C(=O)N[C@@H](CCCCN)C(=O)N[C@@H](CCC(N)=O)C(=O)N[C@@H](CCCCN)C(=O)N[C@@H](Cc1c[nH]c2ccccc12)C(=O)N[C@H](C(=O)N[C@@H](CCC(N)=O)C(=O)O)C(C)C (H-EICADPKQKWVQ-OH) | – | 8 |
| C=CCCCCCCCCC(=O)N[C@@H](CCC(N)=O)C(N)=O | – | 15 |
| CCCCCCCCC(=O)N[C@H]1CCC(=O)NC1=O | – | 0.01 |
| CC(C)[C@H](NC(=O)CN)C(=O)N[C@@H](CCC(N)=O)C(=O)O (H-Gly-Val-Gln-OH) | inactive | – |

From ChEMBL document CHEMBL1135803, “Design, synthesis, and preliminary pharmacological evaluation of N-acyl-3-aminoglutarimides as broad-spectrum chemokine inhibitors in vitro and anti-inflammatory agents in vivo” (2002)
